# Key:
# Prostacyclin receptor = Prostacyclin receptor (Homo sapiens, UniProt P43119); assay: Displacement of [3H]Iloprost from human prostanoid IP receptor expressed in CHO cells after 30 mins by liquid scintillation counting; format: cell-based
# How it was run: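 Membranes from CHO cells stably expressing hIP were incubated with 5.0 nM [³H]iloprost and graded compound concentrations in 50 mM Tris-HCl (1 mM EDTA, 10 mM MgCl₂, pH 7.5) for 30 min at room temperature. Filters (GF/B) were washed with ice-cold Tris/NaCl pH 7.5, dried 60 min at 60 °C, and counted. Nonspecific binding used excess unlabeled iloprost. Ki = IC50/(1+[L]/Kd).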
# [1] = Kinetic solubility of the compound; format: physicochemical; details: read-out: Kinetic_solubility
# Cavia porcellus [2] = assay: Inhibition of PGD2-induced vascular permeability in Hartley guinea pig conjunctiva at 0.1 mg/kg, po administered 1 hr before antigen challenge measured after 30 mins; format: functional
# How it was run: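 Guinea pigs (n = 8) were dosed orally 1 h before topical PGD₂ challenge (20 µL/eye). 5% Evans blue (1 mL/kg iv) was given immediately after challenge. After 30 min the conjunctiva was excised and dye extracted in DMF at 37 °C, with absorbance read at 620 nm. Dunnett's test versus control.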
# [3] = Cmax in rat at 1 mg/kg, po administered as single dose; details: in vivo
# [4] = target: T1, Prostaglandin D2 receptor (Mus musculus, UniProt P70263); assay: Displacement of [3H]-PGD2 from mouse DP receptor expressed in CHO cells after 20 mins by liquid scintillation counting; format: cell-based
# T1 sequence (P70263 whole entry): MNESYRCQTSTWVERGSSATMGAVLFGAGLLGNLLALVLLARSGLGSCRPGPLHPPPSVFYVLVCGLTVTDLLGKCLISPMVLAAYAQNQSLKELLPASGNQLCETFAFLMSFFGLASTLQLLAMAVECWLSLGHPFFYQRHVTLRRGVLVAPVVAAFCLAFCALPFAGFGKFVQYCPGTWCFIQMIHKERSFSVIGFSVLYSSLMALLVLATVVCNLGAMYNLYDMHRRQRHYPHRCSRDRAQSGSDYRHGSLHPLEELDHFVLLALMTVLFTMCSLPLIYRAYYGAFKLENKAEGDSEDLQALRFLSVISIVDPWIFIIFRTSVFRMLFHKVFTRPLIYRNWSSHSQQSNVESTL
# How it was run: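 CHO-mDP membranes were incubated with 2.5 nM [³H]PGD₂ and graded compound concentrations in 25 mM HEPES-NaOH (1 mM EDTA, 5 mM MgCl₂, 10 mM MnCl₂, pH 7.4) for 20 min at room temperature. Bound ligand was collected on GF/B filters and washed with ice-cold Tris/NaCl/0.01% BSA, pH 7.4. Nonspecific binding was defined with excess unlabeled PGD₂. IC50 came from the regression curve; Ki = IC50/(1+[L]/Kd).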
# [5] = target: T1, Prostaglandin D2 receptor; assay: Antagonist activity at mouse prostanoid DP receptor expressed in CHO cells assessed as inhibition of PGD2-induced intracellular cAMP production after 10 mins by enzyme immunoassay; format: functional, cell-based
# How it was run: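 CHO cells expressing mDP seeded at 1 × 10⁵ cells/well and grown 2 days. They were rinsed and preincubated ~10 min at 37 °C in MEM with 2 µM diclofenac, then ~10 min in assay medium (MEM, 0.1% BSA, 1 mM IBMX, 2 µM diclofenac). Compound plus 10 nM PGD₂ was added for 10 min at 37 °C. TCA stop, tri-n-octylamine/chloroform extraction, cAMP by EIA. IC50 taken from % of maximal cAMP rise without compound.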
# [6] = target: T2, Prostaglandin D2 receptor (Homo sapiens, UniProt Q13258); assay: Antagonist activity at prostanoid DP receptor in human platelet rich plasma assessed as inhibition of PGD2-induced intracellular cAMP production after 10 mins by enzyme immunoassay; format: functional, cell-based; details: in the assay text read “after 15 mins” for “after 10 mins”
# T2 sequence (Q13258 whole entry): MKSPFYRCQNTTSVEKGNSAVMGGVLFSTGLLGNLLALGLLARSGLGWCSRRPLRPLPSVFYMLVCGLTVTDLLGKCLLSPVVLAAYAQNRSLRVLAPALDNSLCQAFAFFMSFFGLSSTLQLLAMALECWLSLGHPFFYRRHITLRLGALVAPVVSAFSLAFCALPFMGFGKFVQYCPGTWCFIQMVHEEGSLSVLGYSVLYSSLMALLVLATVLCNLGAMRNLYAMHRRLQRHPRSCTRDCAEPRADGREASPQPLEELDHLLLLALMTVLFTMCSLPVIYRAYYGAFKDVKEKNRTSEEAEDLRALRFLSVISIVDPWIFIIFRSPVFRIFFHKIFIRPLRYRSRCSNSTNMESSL
# How it was run: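 Human PRP with EDTA (~10 mmol/L) was spun at 1500 G for 15 min. Platelets were resuspended in PPP at 5.0 × 10⁵/µL with IBMX (8 mmol/L final) and an EP3 antagonist, then held 5 min at 37 °C. Compound was added for 10 min at 37 °C, then PGD₂ (3 µmol/L final) for 15 min. TCA stop, tri-n-octylamine extraction, cAMP EIA. IC50 derived from inhibition ratio.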
# [7] = Volume of distribution at steady state in rat at 1 mg/kg, iv administered as single dose; format: ADME, organism-based; design: dose 1 mg/kg, route intravenous; details: in vivo, read-out: Vdss
# How it was run: (§1)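 Fasted male rats (n = 3) received a single 1 mg/kg iv dose in 30% HP-β-CD with 5% DMSO and 1 eq NaHCO₃. Jugular blood was drawn into heparin before dosing and at 5, 15, 30 min and 1, 2, 4, 6, 8, 24 h. Plasma was obtained by centrifugation at 4 °C. Parameters came from the plasma concentration-time course.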
# [8] = AUC (0 to infinity) in rat at 1 mg/kg, po administered as single dose; format: ADME, organism-based; design: time infinity, dose 1 mg/kg, route oral; details: plasma
# How it was run: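 Fasted male rats (n = 3) given a single oral dose of 1 mg/kg in 0.5% MC. Heparinized jugular vein blood sampled pre-dose and at 15, 30 min and 1, 2, 4, 6, 8, 24 h. Plasma separated by centrifugation at 4 °C and kept at -80 °C. AUC derived from the plasma concentration–time profile.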
# [9] = AUC (0 to infinity) in rat at 1 mg/kg, iv administered as single dose; format: ADME, organism-based; design: time infinity, dose 1 mg/kg, route intravenous; details: plasma
# How it was run: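 Single IV dose of 1 mg/kg to fasted male rats (n = 3). Vehicle: 30% HP-b-CD containing 5% DMSO with NaHCO3 (1 eq). Jugular vein blood taken in heparinized syringe pre-dose and at 5, 15, 30 min and 1, 2, 4, 6, 8, 24 h. Plasma obtained by centrifugation at 4 °C and stored at -80 °C. AUC derived from the plasma concentration–time course.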
# [10] = Oral bioavailability in rat at 1 mg/kg administered as single dose; format: ADME, organism-based; details: in vivo
# How it was run: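 Fasted male rats (n = 3) were given 1 mg/kg orally in 0.5% methylcellulose and 1 mg/kg iv in 30% HP-β-CD/5% DMSO/NaHCO₃, each as a single dose. Plasma from serial jugular samples was analysed. Bioavailability was derived from oral versus iv exposure, corrected for dose (D_po, D_iv).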
# [11] = Total clearance in rat at 1 mg/kg, iv administered as single dose; format: ADME, organism-based; design: dose 1 mg/kg, route intravenous; details: in vivo; how it was run: as §1
# Cavia porcellus [12] = assay: Inhibition of OVA-induced vascular permeability in Hartley guinea pig conjunctiva at 1 mg/kg, po administered 1 hr before antigen challenge measured after 30 mins; format: functional
# How it was run: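 Male Hartley guinea pigs were sensitized ip with OVA (1 mg) plus inactivated B. pertussis. Two weeks later they were challenged topically with OVA (1%, 20 µL/eye), followed at once by Evans blue (20 mg/kg iv). Compound was given orally 1 h before challenge (n = 7). After 30 min the conjunctiva was removed, dye was extracted in DMF at 37 °C, and A620 was read against a standard curve. Dunnett's test was used.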
# [13] = Half life in rat at 1 mg/kg, iv administered as single dose; format: ADME, organism-based; design: dose 1 mg/kg, route intravenous; details: in vivo; how it was run: as §1
# [14] = Half life in rat at 1 mg/kg, po administered as single dose; format: ADME, organism-based; design: dose 1 mg/kg, route oral; details: in vivo
# How it was run: (§2)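 Fasted male rats (n = 3) received a single oral 1 mg/kg dose in 0.5% methylcellulose. Jugular blood was drawn into heparin before dosing and at 15, 30 min and 1, 2, 4, 6, 8, 24 h. Plasma was separated at 4 °C. Parameters came from the plasma concentration-time course.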
# [15] = Cmax in rat at 1 mg/kg, po administered as single dose; format: ADME, organism-based; design: dose 1 mg/kg, route oral; details: in vivo; how it was run: as §2
# Prostacyclin receptor, sequence (P43119 whole entry): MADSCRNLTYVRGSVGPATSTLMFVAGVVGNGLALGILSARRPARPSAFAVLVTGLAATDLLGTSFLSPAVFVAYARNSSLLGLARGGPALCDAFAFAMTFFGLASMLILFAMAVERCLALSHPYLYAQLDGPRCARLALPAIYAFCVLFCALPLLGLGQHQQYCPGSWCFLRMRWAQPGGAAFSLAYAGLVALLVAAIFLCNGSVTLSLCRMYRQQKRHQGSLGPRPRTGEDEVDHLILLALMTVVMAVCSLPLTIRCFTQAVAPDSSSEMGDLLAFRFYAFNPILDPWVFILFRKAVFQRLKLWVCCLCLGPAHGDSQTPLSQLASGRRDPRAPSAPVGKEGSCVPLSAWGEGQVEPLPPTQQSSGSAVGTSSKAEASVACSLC
Compound,Ki (Prostacyclin receptor) [nM],IC50 [5] [nM],also measured
CN1C[C@@H](COc2ccc(C(=O)Nc3cccc(CC(=O)O)c3)c(Cl)c2)Oc2ccccc21,2700,,
Cc1cc(OC[C@@H]2CN(C)c3ccccc3O2)cc(C)c1C(=O)Nc1cc(CC(=O)O)ccc1Cl,> 10000,7.6,inhibition in vivo at 0.1 mg/kg (Cavia porcellus [2]): 55%; Cmax [3]: 930 ng/mL; Ki [4]: 6.4 nM; IC50 [6]: 4.4 nM; Vd [7]: 0.622 L/kg; AUC(0-inf) [8]: 8120 ng·h/mL; AUC(0-inf) [9]: 11300 ng·h/mL; solubility kinetic [1]: 407 µg/mL; bioavailability [10]: 72%; clearance [11]: 1.6 mL/min/kg; inhibition in vivo at 1 mg/kg (Cavia porcellus [12]): 46%; half-life [13]: 6.2 h; half-life [14]: 5.8 h
CN1C[C@@H](COc2ccc(C(=O)Nc3cc(C(C)(C)C(=O)O)ccc3Cl)c(Cl)c2)Oc2ccccc21,3300,7,IC50 [6]: 280 nM; solubility kinetic [1]: 139 µg/mL
Cc1cc(C(=O)Nc2cc(C3(C(=O)O)CC3)ccc2Cl)c(C)cc1OC[C@@H]1CN(C)c2ccccc2O1,1700,26,IC50 [6]: 19 nM
CN1C[C@@H](COc2ccc(C(=O)Nc3cc(CC(=O)O)ccc3Cl)c(Cl)c2)Oc2ccccc21,,,IC50 [6]: > 50 nM
Cc1cc(OC[C@@H]2COc3ccccc3O2)cc(C)c1C(=O)Nc1cc(CC(=O)O)ccc1Cl,> 10000,4.3,
Cc1cc(OCC2Oc3ccccc3O2)cc(C)c1C(=O)Nc1cc(CC(=O)O)ccc1Cl,> 10000,27,
Cc1cc(OC[C@@H]2COc3ccccc32)cc(C)c1C(=O)Nc1cc(CC(=O)O)ccc1Cl,> 10000,1.5,
CN1C[C@@H](COc2ccc(C(=O)n3ccc4c(CC(=O)O)cccc43)cc2)Oc2ccccc21,2500,,Ki [4]: 1700 nM
CN1C[C@@H](COc2ccc(C(=O)Nc3cc(C(F)(F)C(=O)O)ccc3Cl)c(Cl)c2)Oc2ccccc21,520,14,
Cc1ccc2c(c1)[C@H](COc1cc(C)c(C(=O)Nc3cc(CC(=O)O)ccc3Cl)c(C)c1)CO2,> 10000,24,
Cc1cc(OC[C@@H]2CN(C)c3ccccc3O2)cc(C)c1C(=O)Nc1cccc(CC(=O)O)c1,> 10000,3.5,
Cc1cc(OC[C@@H]2Cc3ccccc3O2)cc(C)c1C(=O)Nc1cc(CC(=O)O)ccc1Cl,> 10000,14,
Cc1cc2c(CC(=O)O)cccc2n1C(=O)c1ccc(OC[C@@H]2CN(C)c3ccccc3O2)cc1,,,inhibition in vivo at 0.1 mg/kg (Cavia porcellus [2]): 67%; IC50 [6]: 57 nM; solubility kinetic [1]: 8.2 µg/mL
Cc1cc(OC[C@@H]2CN(C)c3ccccc3O2)cc(C)c1C(=O)Nc1cc(C(C)(C)C(=O)O)ccc1Cl,> 10000,0.7,inhibition in vivo at 0.1 mg/kg (Cavia porcellus [2]): 58%; Cmax [15]: 1670 ng/mL; IC50 [6]: 8.1 nM; Vd [7]: 0.669 L/kg; AUC(0-inf) [8]: 8280 ng·h/mL; AUC(0-inf) [9]: 9520 ng·h/mL; solubility kinetic [1]: 490 µg/mL; bioavailability [10]: 87%; clearance [11]: 1.8 mL/min/kg; half-life [13]: 6.5 h; half-life [14]: 5.6 h
Cc1cc(C(=O)Nc2cc(C(C)(C)C(=O)O)ccc2Cl)c(C)cc1OC[C@@H]1CN(C)c2ccccc2O1,3300,43,IC50 [6]: 32 nM
Cc1cc(C(=O)Nc2cccc(CC(=O)O)c2)c(C)cc1OC[C@@H]1CN(C)c2ccccc2O1,> 10000,28,
Cc1cc(OC[C@@H]2CN(C)c3ccccc3O2)cc(C)c1C(=O)Nc1cc(C2(C(=O)O)CC2)ccc1Cl,> 10000,1,solubility kinetic [1]: 321 µg/mL

# Now from value to molecule, other results behind:
Ki (Prostacyclin receptor) [nM],IC50 [5] [nM],Compound,also measured
1800,,Cc1cc(OC[C@@H]2CN(C)c3ccccc3O2)ccc1C(=O)Nc1cc(CC(=O)O)ccc1Cl,solubility kinetic [1]: 129 µg/mL
1800,5.1,Cc1cc(C(=O)Nc2cc(CC(=O)O)ccc2Cl)c(C)cc1OC[C@@H]1CN(C)c2ccccc2O1,solubility kinetic [1]: 17 µg/mL
3500,54,Cc1c(OC[C@@H]2CN(C)c3ccccc3O2)ccc(C(=O)Nc2cc(CC(=O)O)ccc2Cl)c1C,Ki [4]: 28 nM
> 10000,4.8,Cc1ccc(CC(=O)O)cc1NC(=O)c1c(C)cc(OC[C@@H]2CN(C)c3ccccc3O2)cc1C,
5200,12,Cc1ccc(CC(=O)O)cc1NC(=O)c1ccc(OC[C@@H]2CN(C)c3ccccc3O2)c(C)c1C,
2600,5.7,Cc1ccc(CC(=O)O)cc1NC(=O)c1cc(C)c(OC[C@@H]2CN(C)c3ccccc3O2)cc1C,
1400,,Cc1ccc(CC(=O)O)cc1NC(=O)c1ccc(OC[C@@H]2CN(C)c3ccccc3O2)cc1Cl,
> 10000,,Cc1cc(OC[C@@H]2CN(C)c3ccccc3O2)ccc1C(=O)Nc1cc(CC(=O)O)ccc1F,
> 10000,22,Cc1c(OC[C@@H]2CN(C)c3ccccc3O2)ccc(C(=O)Nc2cccc(CC(=O)O)c2)c1C,

# Source: ChEMBL document CHEMBL1914355, “Discovery of new orally active prostaglandin D2 receptor antagonists” (Bioorg Med Chem, 2011)
